Assay results as given in ChEMBL document CHEMBL1132320, “Evaluation of the desferrithiocin pharmacophore as a vector for hydroxamates” (1999).
Values joined by “and” are separate entries in the source; they are usually repeats but may differ in a detail not shown here. Equal entries are not always repeated.

How the values were obtained:
Assay type in all cases: functional
Rattus norvegicus [1] = test: Efficiency is defined as net iron excretion in rats at the dose of 150 umol/kg administered perorally.
Outline: (§1)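 Male Sprague–Dawley rats (~400 g) with bile-duct cannulas, under sodium pentobarbital (55 mg/kg ip) anesthesia, housed in metabolic cages with free water. Chelator is given as a single dose in 40% Cremophor RH-40/H2O (v/v). Bile is collected at 3-h intervals for 24 h and urine every 24 h. Iron is measured by flame atomic absorption. Efficiency = (treated minus control iron excretion)/theoretical output, as %; bile/urine split reported.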

Rattus norvegicus [2] = test: Efficiency is defined as net iron excretion in rats at the dose of 150 umol/kg administered subcutaneously.; outline: as §1
Monkey [3] = test: The efficiency was calculated by averaging the iron output for 4 days before the administration of the drug, subtracting these numbers from the 2-day iron clearance after the administration of the drug at the dose of 300 umol/kg administered subcutaneously in monkeys.
Outline: (§2)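 Cebus apella monkeys iron-loaded with iv iron dextran (200–300 mg Fe/kg per slow 45–60 min infusion, to about 500 mg Fe/kg), rested ≥60 days. Chelator is given in 40% Cremophor RH-40/H2O (v/v). Feces and urine are collected from 4 days before to 5 days after dosing. Iron is measured by flame atomic absorption. Efficiency = (2-day post-drug iron minus 4-day baseline average)/theoretical output, as %.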

Monkey [4] = test: The efficiency was calculated by averaging the iron output for 4 days before the administration of the drug, subtracting these numbers from the 2-day iron clearance after the administration of the drug at the dose of 150 umol/kg administered perorally in monkeys.; outline: as §2
Monkey [5] = test: The efficiency was calculated by averaging the iron output for 4 days before the administration of the drug, subtracting these numbers from the 2-day iron clearance after the administration of the drug at the dose of 300 umol/kg administered perorally in monkeys.; outline: as §2
Monkey [6] = test: The efficiency was calculated by averaging the iron output for 4 days before the administration of the drug, subtracting these numbers from the 2-day iron clearance after the administration of the drug at the dose of 150 umol/kg administered subcutaneously in monkeys.; outline: as §2
Monkey [7] = test: The efficiency was calculated by averaging the iron output for 4 days before the administration of the drug, subtracting these numbers from the 2-day iron clearance after the administration of the drug at the dose of 225 umol/kg administered perorally in monkeys.; outline: as §2

| SMILES | Efficiency (Rattus norvegicus [1]) | Efficiency (Rattus norvegicus [2]) | Efficiency (Monkey [3]) | Efficiency (Monkey [4]) | Efficiency (Monkey [5]) | Efficiency (Monkey [6]) | Efficiency (Monkey [7]) |
| --- | --- | --- | --- | --- | --- | --- | --- |
| O=C([C@H]1CSC(c2ncccc2O)=N1)N(O)CCOCCOCCN(O)C(=O)[C@H]1CSC(c2ncccc2O)=N1 | 4.6% | 20.6% |  |  |  |  |  |
| O=C(O)[C@H]1CSC(c2ncccc2O)=N1 | 2.4% | 1.8% | 8.3% | 4.8% | 8% |  |  |
| O=C(C1CSC(c2ncccc2O)=N1)N(O)Cc1ccccc1 (stereo not given) | 1% | 1.4% |  |  | <0.5% |  |  |
| CN(O)C(=O)[C@H]1CSC(c2ncccc2O)=N1 | 3.1% | 5.3% |  | 6.9% | 13.2% | 11.7% |  |
| CC(=O)N(O)CCCCCN(O)C(=O)[C@H]1CSC(c2ncccc2O)=N1 | 2.8% | 8.5% |  |  |  |  | 3.2% and 12.8% |
| O=C(c1ccccc1O)N(O)CCOCCOCCN(O)C(=O)c1ccccc1O | <0.5% | 0.8% |  |  |  |  |  |
